Test results reported in article PMC7445463 (Diabetologia, 2020).
Several values for one entry are separate records, joined by “and”; a condition that tells them apart may be missing. Equal values may be shown once.

Legend:
[1] = test system: individuals with type 2 diabetes; experiment: insulin icodec PK/PD trial; design: species or system human; conditions: in vivo
[2] = test system: mouse and human primary PaSC and immortalized imPaSC; experiment: Signalling and gene expression in pancreatic stellate cells; assay type: cell-based; conditions: Met 0.1-10 mM
[3] = test system: diabetic patients with chronic heart failure; assay type: in vivo, human; conditions: metformin 2 g/day for 3 months
[4] = test system: human ventricular cardiac fibroblasts (HCF); experiment: Human ventricular cardiac fibroblasts, mRNA expression by RT-qPCR; assay type: cell-based; conditions: TGF-β treatment; p<0.01
DIO C57/B6 mice = experiment: gastric emptying and weight in DIO mice; assay type: in vivo, mouse; conditions: 14-day
[5] = DIO mice under 50% dietary restriction, indirect calorimetry; assay type: in vivo, mouse
individuals with obesity = assay type: in vivo, human
HG-CD34+ stem cells = experiment: ROS production in CD34+ stem cells; assay type: cell-based, human; conditions: n=3
[6] = test system: patients with T2D and CV disease; experiment: EMPA-REG OUTCOME post hoc analyses; design: species or system human; conditions: in vivo
[7] = test system: isolated diabetic mouse hearts; experiment: Langendorff-perfused db/db hearts, stable isotope analysis
[8] = Empagliflozin 4-week crossover study, cardiac PET/CT; assay type: in vivo, human
rats with CHF = assay type: in vivo, rat; conditions: 30 mg/kg PO
[9] = 24-week empagliflozin appetite trial in overweight/obesity and T2D; assay type: in vivo, human
glucokinase [10] = molecular target: T1, glucokinase (Homo sapiens, UniProt P35557); conditions: type 2 diabetes (n=190); cited from earlier work
T1 sequence (P35557 1-465): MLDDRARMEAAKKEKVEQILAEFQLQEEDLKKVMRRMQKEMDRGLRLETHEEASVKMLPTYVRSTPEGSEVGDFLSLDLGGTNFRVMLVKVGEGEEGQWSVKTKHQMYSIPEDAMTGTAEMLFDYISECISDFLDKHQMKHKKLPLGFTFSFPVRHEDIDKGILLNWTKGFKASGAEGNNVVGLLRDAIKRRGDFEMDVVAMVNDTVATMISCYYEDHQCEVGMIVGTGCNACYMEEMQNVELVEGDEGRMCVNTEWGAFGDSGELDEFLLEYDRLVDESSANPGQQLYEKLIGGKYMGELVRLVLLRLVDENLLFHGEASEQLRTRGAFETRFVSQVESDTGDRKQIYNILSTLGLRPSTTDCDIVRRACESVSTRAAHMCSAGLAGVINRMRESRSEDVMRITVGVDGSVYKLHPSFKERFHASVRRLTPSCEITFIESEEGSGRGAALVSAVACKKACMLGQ

glucokinase [11] = molecular target: T1, glucokinase; experiment: Simplici-T1 Phase 1b/2 trial; assay type: in vivo
[12] = Insulin icodec vs IGlar U100 26-week phase 2 trial; assay type: in vivo, human
Procedure, shortened: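 Randomized, double-blind, double-dummy, treat-to-target phase 2 trial lasting 26 weeks. Participants were insulin-naïve adults with T2D and HbA1c 7.0-9.5% on metformin ± DPP4i, randomized 1:1 (n=247). Starting doses were 70 U once weekly or 10 U once daily, titrated weekly to a pre-breakfast SMBG target of 3.9-6.0 mmol/L. The primary endpoint was HbA1c change from baseline to week 26; FPG and mean weekly dose over the last two weeks were secondary.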

[13] = stated as background; cited from earlier work
[14] = test system: human hepatocytes (HepG2); experiment: GDF15 and FGF21 expression in hepatocytes; assay type: cell-based; conditions: 2 mM, up to 24-h
[15] = test system: patients with type 2 diabetes; experiment: Network meta-analysis of antidiabetic medications on blood pressure; design: species or system human; conditions: frequentist random-effects network meta-analysis, 192 studies
[16] = Intrajejunal metformin with or without bile exclusion or TCA, T2DM; assay type: in vivo, human; conditions: 1 g intrajejunal; endogenous bile included
human heart = experiment: Metformin uptake in the human heart by PET scanning; assay type: in vivo
[17] = metformin vs placebo crossover in DM and chronic heart failure; assay type: in vivo, human; conditions: 2 g/day, 3 months vs placebo
[18] = Portal vein and arterialized lactate after oral metformin; assay type: in vivo, human; conditions: 90 minutes after 1000 mg oral
[19] = Serum uteroglobin before and after metformin monotherapy; assay type: in vivo, human; conditions: after 12 months monotherapy; before 14.43±0.97; n=20
[20] = 42-h fast crossover trial with or without metformin; assay type: in vivo, human; conditions: 1 g twice daily for a week
[21] = seven- and ninety-day treatment

## insulin icodec
[1]
  geometric mean half-life (t½): 196 h

## CN(C)C(=N)N=C(N)N [MET, metformin]
[2]
  levels of yes-associated protein 1 (YAP): inhibited
[3]
  cardiac functions as assessed by echocardiography and spiroergometry: did not change
[3]; compared to placebo
  HbA1c: reduced

## transforming growth factor beta [TGF-β]
[4]
  TNC expression in HCF: upregulated TNC expression

## CC[C@H](C)[C@H](NC(=O)[C@H](CC(C)C)NC(=O)[C@H](Cc1c[nH]c2ccccc12)NC(=O)[C@H](CCC(N)=O)NC(=O)[C@@H](NC(=O)[C@H](Cc1ccccc1)NC(=O)[C@H](C)NC(=O)[C@H](CCCCNC(=O)COCCOCCNC(=O)COCCOCCNC(=O)CC[C@H](NC(=O)CCCCCCCCCCCCCCCCCCC(=O)O)C(=O)O)NC(=O)[C@H](CCC(N)=O)NC(=O)[C@H](C)NC(=O)[C@@H](NC(=O)[C@H](CCCCN)NC(=O)[C@H](CC(=O)O)NC(=O)[C@H](CC(C)C)NC(=O)C(C)(C)NC(=O)[C@@H](NC(=O)[C@H](CO)NC(=O)[C@H](Cc1ccc(O)cc1)NC(=O)[C@H](CC(=O)O)NC(=O)[C@H](CO)NC(=O)[C@@H](NC(=O)[C@H](Cc1ccccc1)NC(=O)[C@@H](NC(=O)CNC(=O)[C@H](CCC(=O)O)NC(=O)C(C)(C)NC(=O)[C@@H](N)Cc1ccc(O)cc1)[C@@H](C)O)[C@@H](C)O)[C@@H](C)CC)[C@@H](C)CC)C(C)C)C(=O)N[C@@H](C)C(=O)NCC(=O)NCC(=O)N1CCC[C@H]1C(=O)N[C@@H](CO)C(=O)N[C@@H](CO)C(=O)NCC(=O)N[C@@H](C)C(=O)N1CCC[C@H]1C(=O)N1CCC[C@H]1C(=O)N1CCC[C@H]1C(=O)N[C@@H](CO)C(N)=O [tirzepatide]
DIO C57/B6 mice
  GE delay after chronic treatment: abolished after 14-day chronic treatment
[5]; 3 nmol/kg QD, 14 days, vehicle 15.2±1.2, pair fed 17.0±0.7
  weight loss during dietary restriction: 22.4±1.3%
[5]; during DR
  increase of fat utilization vs vehicle: more than 30%
[5]; reduction, indirect calorimetry
  energy expenditure during dietary restriction: maintained similar to levels prior to DR

## liraglutide
Individuals with obesity; liraglutide 3.0 mg/day, with or without exercise, PLA -0.7
  change in heart rate during the 1-year treatment phase: 3.7 min⁻¹
Individuals with obesity; no group differences
  systolic and diastolic BP during the 1-year treatment phase: decreased
HG-CD34+ stem cells
  HG-induced production of ROS: significant reduction

## OC[C@H]1O[C@@H](c2ccc(Cl)c(Cc3ccc(O[C@H]4CCOC4)cc3)c2)[C@H](O)[C@@H](O)[C@@H]1O [EMPA, empagliflozin]
[6]
  patients with insulin dose reduction >10%: 14.0%
[7]; 1 μM, 35 min, 13C glucose perfusion, vehicle 58 ± 2
  13C labeling of lactate: 50 ± 3%
[7]; 1 μM, 35 min, vehicle 5.2 ± 0.8
  glucose-6-phosphate content: 3.3 ± 0.4 AU
[7]; 13C palmitate perfusion, vehicle 79 ± 1
  13C labeling of α-KG: 86 ± 1%
[8]; 18F-FDG PET, placebo 1.4±0.6
  myocardial glucose uptake (MGU): 0.6±0.6 μmol/100g/min
[8]; four weeks, placebo 9.4 ± 2.2
  48-hour mean blood glucose: 8.0 ± 0.9
[8]; in vivo
  reduction of postabsorptive myocardial glucose uptake: 57%
[8]; placebo 0.8±3
  circulating FFA: 1.0 ± 0.4 mmol/L
[8]; placebo 1.1±0.6
  FFA esterification rate: 1.3±0.7 μmol/100g/min
[8]; placebo 8.0±3.1
  myocardial FFA oxidation rate: 7.2±3.1 μmol/100g/min
[8]; placebo 9.1±3.2
  total FFA uptake rate: 8.4±3.6 μmol/100g/min
[8]; placebo 9.77 ± 1.34
  myocardial oxygen consumption: 8.97 ± 1.11 ml/100g/min
[8]; placebo 27.7±4.5
  myocardial external energy efficiency: 29.5±7.3%
[8]; placebo 65 ± 8
  3-hydroxybutyrate: 130 ± 17 µmol/L
[8]; placebo 92±8
  24-hour mean arterial pressure: 88±5 mmHg
Rats with CHF; long-term (90 days)
  myocardial perfusion: increased
Rats with CHF; long-term (90 days), p=0.06
  exercise capacity: increased
Rats with CHF; [21]
  LV EDP: reductions
  LV ESP: increases
[9]; 12-weeks, 3-hour mixed meal tolerance test, P = 0.003
  circulating PYY vs placebo: elevated
[9]; overall across follow-up, P = 0.016
  circulating GLP-1 vs placebo (GEE): higher

## CCCO[C@H]1CC[C@H](N(C(=O)Nc2ncc(SCC(=O)O)s2)C2CCCCC2)CC1 [TTP399]
Glucokinase [10]
  A1C vs placebo: −0.9%
Glucokinase [11]; 12 weeks
  plasma β-hydroxybutyrate or urine ketones vs placebo: no significant or clinically relevant increases
  severe hypoglycemia: No incidents
Glucokinase [11]; Part 1 (n=19)
  improvement of TIR 70-180 vs placebo: 12%
Glucokinase [11]; Part 2 (n=85), 12 weeks
  A1C vs placebo, trial product estimand: -0.32% and -0.3%
Glucokinase [11]; Part 2, ITT
  improvement of (daytime) TIR: 8%
Glucokinase [11]; Part 2, placebo 12%
  responders: 42%

## Insulin icodec
[12]; 95% CI 0.69, 0.94
  estimated treatment ratio of weekly dose vs IGlar U100: 0.81
[12]; 95% CI -0.38, 0.02
  estimated treatment difference HbA1c vs IGlar U100: -0.18%
[12]; 95% CI -0.66, 0.23
  estimated treatment difference FPG vs IGlar U100: -0.22 mmol/L
[12]; baseline 8.1 icodec, 8.0 IGlar U100
  estimated mean HbA1c at week 26: 6.7%
[12]; in vivo
  estimated mean FPG at week 26: 6.84 mmol/L
  estimated mean weekly insulin dose, last two weeks: 229 U/week
[12]; on-treatment period
  level 2 and 3 hypoglycaemia: 53 events per 100 patient years of exposure
[12]; week 26
  estimated mean change in HbA1c from baseline: -1.33 %-points
[13]
  terminal half-life: ~ 196 hours

## CN(C)C(=N)N=C(N)N [metformin]
[14]
  increase of FGF21 mRNA: 12 fold
  increase of GDF15 mRNA: 4 fold
[15]
  systolic blood pressure, mean difference compared to placebo: -1.21 mmHg
[16]
  plasma glucose iAUC 0-180 min: 516 ± 46 mmol·min/L
Human heart
  metformin uptake in healthy human hearts: no uptake
[17]
  GLP-1 and peptide YY during meal test: increased
[18]
  increase of lactate concentration, arterialized blood: 2%
[18]; n=8 cirrhotic participants
  increase of lactate concentration, portal vein: 23%
[19]
  serum uteroglobin: 16.47 ± 1.33 ng/mL
[20]; without 146 ± 30
  serum FGF21: 156 ± 29 ng/mL
[20]; without 607 ± 89
  serum GDF15: 1004 ± 61 ng/mL
